# KCNK9 inh: blocks the human KCNK9 two-pore domain potassium channel; Q9NPC2; HEK293 KCNK9, FluxOR thallium flux fluorescence; active compounds read low; B-score at 10 µM; hit rate 1.2% among 310,000;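 active = ratio B-score over 3 SD below the library mean, with starting fluorescence within 5 SD of its mean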;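 note: negative B-score means less thallium flux so channel inhibition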
# hERG rescue: compounds protecting human hERG from proarrhythmic drug block | AID 1511 | Q12809 | hit rate 0.51% among 310,000 | CHO-hERG, FluxOR thallium flux, dofetilide IC70 present | activation (rescue from dofetilide block), less the hit threshold, % at 10 µM;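 active = activation above the mean of controls blocked by dofetilide plus 5 SD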;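 note: thallium influx through hERG after potassium depolarization seen as dye fluorescence rise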
# Kir21 inh: inhibitors of mouse Kir2.1 inward-rectifier potassium channel; B-score at 10 µM; hit rate 0.85% among 310,000; HEK293-Kir2.1, FluxOR thallium flux fluorescence; active compounds read low; P35561; AID 1672;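 active = fluorescence ratio B-score at or below minus 3 SD of library scores, with starting-brightness B-score within 2 SD, cut at about -4.2 in these data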;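 note: channel flux triggered by added potassium and thallium sulfate stimulus; B-score of peak minus minimum fluorescence over baseline after thallium stimulus; more negative B-score means stronger Kir2.1 block with less thallium influx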
# KCNK3 block: human KCNK3 channel inhibition, primary screen; O14649; CHO-KCNK3 thallium flux, FluxOR fluorescence; active compounds read low; B-score at 10 µM; hit rate 0.84% among 340,000; AID 602410;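 active = B-score under library mean minus 4 SD, starting fluorescence ratio at most library mean plus 5 SD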;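 note: more negative B-score means stronger inhibition of thallium flux through KCNK3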
# KCNQ1 inh: inhibitors of human KCNQ1 potassium channel; hit rate 1.3% among 310,000; P51787; CHO-K1 KCNQ1, FluxOR thallium flux fluorescence; active compounds read high; B-score at 10 µM; AID 2642;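 active = compounds whose thallium flux B-score, printed positive for inhibition, exceeds three library SD while starting fluorescence stays within three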;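 note: channel opened by potassium depolarization with thallium stimulus after 20 min compound exposure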
# KCNQ1 act: potentiators or activators of human KCNQ1 potassium channel. B-score at 10 µM. CHO-K1 KCNQ1, thallium flux FluxOR fluorescence; active compounds read high. hit rate 0.35% among 310,000. P51787;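 active = fluorescence ratio B-score, a plate-corrected score, at least three library SD, with initial intensity B-score within 5 SD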
#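 System: CHO-K1 cells stably expressing KCNQ1 / Medium: assay buffer for compound exposure, DMSO matched across wells / Reagent: thallium- and potassium-containing depolarizing buffer / Compound: one concentration, matched DMSO / Incubation: 20 min compound pretreatment at room temperature / Measured by: kinetic FluxOR fluorescence, 10 s baseline plus 110 s post-stimulus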
# KCNQ1 block val: human KCNQ1 channel inhibition, validation assay; inhibition, % at 10 µM; KCNQ1 cell line, FluxOR thallium flux fluorescence; hit rate 93% among 1,600; shares compounds with KCNQ1 inh; AID 588353;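 active = primary screen active, with duplicate mean exceeding buffer control mean plus 3 SD of buffer wells, cut at about 28% in these data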;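 note: 0% = buffer control ratio and 100% = XE991 inhibitor control ratio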
# CHO KCNQ1 ctr: counter-screen for KCNQ1 inhibitors: effect in parental CHO cells; shares compounds with KCNQ1 inh; parental CHO-K1, FluxOR thallium flux fluorescence ratio; active compounds read low; zero means no signal rise above baseline; fluorescence ratio (Tl flux) at 10 µM; hit rate 21% among 1,600; AID 588366;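 active = mean of duplicate thallium-flux fluorescence ratios in parental host cells more than 5 SD below the buffer control mean, cut at about 0.38 in these data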;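 note: ratio is peak minus minimum fluorescence divided by baseline fluorescence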
# KCNQ1 ephys val: human KCNQ1 inhibition validated by electrophysiology; shares compounds with KCNQ1 inh; KCNQ1-CHO cells, automated patch clamp current; calls only at 10 µM; hit rate 20% among 490;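 active = KCNQ1 current drop exceeding 3 SD of negative control wells, seen in both duplicate runs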;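 note: steady state current during a 2 s step from -80 to +40 mV; negative values mean current inhibition and positive values mean potentiation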
# KCNQ2 inh: KCNQ1 inhibitor that also blocks rat KCNQ2 channel; shares compounds with KCNQ1 inh; KCNQ2 cells, FluxOR thallium flux fluorescence; inhibition, % at 10 µM; hit rate 71% among 1,600; AID 651746;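 active = mean percent inhibition of the KCNQ2 thallium signal more than 5 SD above the buffer-only control wells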;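 note: KCNQ2 expressed in CHO cells; 0% = buffer control wells and 100% = XE-991 inhibitor control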
# Target sequence (O88943 whole entry, looked up): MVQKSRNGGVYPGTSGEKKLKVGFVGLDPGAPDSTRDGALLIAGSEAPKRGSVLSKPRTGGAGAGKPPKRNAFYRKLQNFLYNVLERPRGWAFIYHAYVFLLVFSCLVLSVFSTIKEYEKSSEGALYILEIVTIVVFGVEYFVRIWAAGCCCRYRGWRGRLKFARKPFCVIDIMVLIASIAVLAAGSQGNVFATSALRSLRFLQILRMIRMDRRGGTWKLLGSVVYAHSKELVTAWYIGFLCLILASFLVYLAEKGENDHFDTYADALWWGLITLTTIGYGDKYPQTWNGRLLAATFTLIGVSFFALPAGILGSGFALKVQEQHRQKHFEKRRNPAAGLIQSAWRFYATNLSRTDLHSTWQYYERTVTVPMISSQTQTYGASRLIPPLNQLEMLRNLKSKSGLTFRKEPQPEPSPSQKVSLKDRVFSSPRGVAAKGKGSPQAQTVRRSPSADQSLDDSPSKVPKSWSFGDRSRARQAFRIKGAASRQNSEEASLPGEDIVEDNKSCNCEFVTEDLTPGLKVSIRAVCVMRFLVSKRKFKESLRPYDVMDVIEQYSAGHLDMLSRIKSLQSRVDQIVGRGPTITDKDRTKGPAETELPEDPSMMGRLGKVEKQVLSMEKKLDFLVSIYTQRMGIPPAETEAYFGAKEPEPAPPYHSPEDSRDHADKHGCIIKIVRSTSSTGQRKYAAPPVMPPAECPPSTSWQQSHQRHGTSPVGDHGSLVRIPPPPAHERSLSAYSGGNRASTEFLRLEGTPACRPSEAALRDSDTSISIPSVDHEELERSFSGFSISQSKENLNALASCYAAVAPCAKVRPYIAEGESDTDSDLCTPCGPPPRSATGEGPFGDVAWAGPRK
# KCNQ1-KCNE1 inh: KCNQ1 inhibitor that also blocks human KCNQ1/KCNE1 channel. shares compounds with KCNQ1 inh. KCNQ1/KCNE1 cells, FluxOR thallium flux fluorescence. inhibition, % at 10 µM. hit rate 77% among 1,600;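 active = mean percent inhibition of duplicate wells above the buffer-only control mean plus 3 SD of those controls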;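 note: 0% = buffer only wells and 100% = XE-991 inhibitor control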
# Active calls of the source: *; i = inactive; nt = no result shown; + = active, no number. Only some compounds are listed: those with a hit (about 3.8% of all), similar ones and a draw of the others.
SMILES,KCNK9 inh,hERG rescue,Kir21 inh,KCNK3 block,KCNQ1 inh,KCNQ1 act,KCNQ1 block val,CHO KCNQ1 ctr,KCNQ2 inh,KCNQ1-KCNE1 inh,others
CCc1ccc(S(=O)(=O)/N=C2\C=C(NS(=O)(=O)c3ccccc3)C(=O)c3ccccc32)cc1,i,-11,1.9,i,12*,i,97*,0.45,79%*,94%*,KCNQ1 ephys val=+
Cc1ccc(NC(=O)CSc2ncnc3ccccc23)cc1S(=O)(=O)N1CCCCCC1,i,-13,1.4,i,6*,i,118*,0.4,127%*,106%*,KCNQ1 ephys val=i
Cc1ccc(-c2n[nH]c(=S)n2/N=C/c2ccc(C)o2)cc1,i,-6,-0.71,i,6*,i,0,0.52,i,i,
Cc1cc(NC2CCCCC2)nc2ccccc12,i,-19,-0.68,i,6*,i,58*,0.45,59%*,49%*,
Cc1ccsc1C(=O)OCC(=O)N1CCc2ccccc2C1,i,-13,0.3,i,i,i,nt,nt,nt,nt,
O=C(Nc1cccc(F)c1)N(Cc1ccc(Cl)cc1)CC(O)C(F)(F)F (stereo not given),i,-12,0.07,i,8*,i,72*,0.51,i,56%*,
Cc1cc(C)c(CN2CCCC(CNC(=O)c3ccc(F)cc3)C2)c(-n2cccn2)c1 (stereo not given),i,-25,-2,i,i,i,nt,nt,nt,nt,
Cn1nc(C(C)(C)C)cc1NC(=O)Nc1ccc(Cl)cc1,i,-17,1.9,i,7*,i,83*,0.46,i,i,
O=C(COC(=O)c1ccccc1Cc1ccccc1)Nc1ccc(SC(F)F)cc1,i,-8,0.76,i,7*,i,86*,0.41,128%*,101%*,
O=C(NCCCN1CCOCC1)c1cccnc1SCc1ccccc1Cl,i,-5,0.06,i,i,i,nt,nt,nt,nt,
Cc1cc2cc3c(cc2nc1SCC(=O)N1c2ccccc2CC1C)OCO3 (stereo not given),i,-4,1,i,6*,i,100*,0.35*,78%*,90%*,
CCOC(=O)c1cc(C#N)c(Oc2ccccc2)nc1-c1ccccc1,i,-3,-0.2,i,7*,i,88*,0.33*,112%*,96%*,
CCCn1c2c(c(O)c(C(=O)Nc3ccc(OC)cc3)c1=O)CCCC2,i,-8,0.11,i,7*,i,94*,0.44,78%*,104%*,KCNQ1 ephys val=i
COc1ccccc1C(CNC(=O)c1cccc(S(=O)(=O)Nc2ccc(F)cc2)c1)N1CCCC1 (stereo not given),nt,nt,nt,i,nt,nt,nt,nt,nt,nt,
COc1cccc(C2CC(c3cccs3)=NN2C(=O)CSc2nc3c(cnn3-c3ccc(F)cc3)c(=O)[nH]2)c1OC (stereo not given),i,-7,1.4,i,15*,i,116*,0.42,71%*,85%*,KCNQ1 ephys val=i
N#CCc1c(C#N)c(N)nc(N2CCCC(O)C2)c1C#N (stereo not given),i,-10,-0.58,i,i,i,nt,nt,nt,nt,
CCOC(=O)C1=C(C)OC(N)=C(C#N)C1c1cccs1 (stereo not given),i,-6,-2.5,i,i,i,nt,nt,nt,nt,
Cc1[nH]c2ccccc2c1/C=N/NC(N)=S,i,-12,-0.04,i,i,i,nt,nt,nt,nt,
Cc1ccc(Nc2nc(N)nc(COC(=O)c3ccc(Br)o3)n2)cc1,nt,nt,nt,i,nt,nt,nt,nt,nt,nt,
CCCCc1ccc(S(=O)(=O)N2CCC3(CC2)OCCO3)cc1,i,-9,-0.04,i,i,i,nt,nt,nt,nt,
O=[N+]([O-])c1c(Nc2cccc(O)c2)cc(Cl)c2nonc12,-8*,-33,-7.4*,i,24*,i,166*,0.29*,129%*,+,
O=S(=O)(Nc1cccc(Cl)c1)c1ccc2oc(=S)[nH]c2c1,i,-11,-0.02,i,i,i,nt,nt,nt,nt,
O=C1c2ccsc2SCCN1Cc1c(Cl)cccc1Cl,i,-12,-2.2,i,8*,i,69*,0.42,79%*,86%*,
CCOC(=O)C1=C(N)Oc2ccc3ccccc3c2C1c1cccc(O)c1 (stereo not given),i,-8,-0.95,i,6*,i,116*,0.39,122%*,123%*,KCNQ1 ephys val=i
S=C(NCC1CCCCC1)Nc1ccc(Oc2ccccc2)cc1,i,-10,-5.2,i,9*,i,81*,0.53,65%*,i,
SMILES,KCNK9 inh,hERG rescue,Kir21 inh,KCNK3 block,KCNQ1 inh,KCNQ1 act,KCNQ1 block val,CHO KCNQ1 ctr,KCNQ2 inh,KCNQ1-KCNE1 inh,others
CC(C)(CNC(=O)c1cccc(S(=O)(=O)NCc2ccccc2)c1)N1CCOCC1,i,-6,0.89,i,i,i,nt,nt,nt,nt,
COC(=O)c1cc(NC(=S)Nc2cc(Cl)cc(Cl)c2)cc(C(=O)OC)c1,i,-11,-0.15,i,8*,i,66*,0.42,59%*,i,
COc1ccc(-c2nc3ccccc3nc2-c2ccc(OC)cc2)cc1,i,-9,0.33,i,10*,i,88*,0.34*,96%*,115%*,
C/C(CC(=O)Nc1cccc(C(F)(F)F)c1)=N\NC(=O)c1cnccn1,i,-3,-0.16,i,i,i,nt,nt,nt,nt,
COc1cccc(Nc2nc(NCC3CCCO3)c3ccccc3n2)c1 (stereo not given),i,-30,-13*,i,6*,i,82*,0.46,105%*,152%*,
CC(C)(C)c1ccc(C(=O)Cn2cnnc2C#N)cc1,i,-9,0.26,i,6*,i,79*,0.47,i,36%*,
COc1ccc(F)cc1CN1CCN(c2ncnc3scc(-c4ccccc4)c23)CC1,i,-10,-1.3,i,7*,i,117*,0.41,114%*,153%*,KCNQ1 ephys val=i
Cc1ccc(C)c(N=Nc2ccc(O)c3ncccc23)c1,i,-6,0.98,i,i,i,nt,nt,nt,nt,
NCCOc1ccc(C23CC4CC(CC(C4)C2)C3)cc1,i,-22,-4.7*,i,7*,i,147*,0.64,i,i,KCNQ1 ephys val=+
